Data published in ChEMBL document CHEMBL1146361, “Studies on acyclic pyrimidines as inhibitors of mycobacteria” (Bioorg Med Chem, 2007).
Active and inactive are the calls of the source. No cut-off for these calls is given here.

Assays:
Staphylococcus aureus = experiment: Antibacterial activity against Staphylococcus aureus up to 100 ug/ml after 16 to 20 hrs by broth microdilution method; format: functional, organism-based
Mycobacterium avium [1] = experiment: Antimycobacterial activity against Mycobacterium avium ATCC 25291 at 100 ug/mL after 24 to 48 hrs by MABA; format: functional
In short: (§1)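 Compounds in DMSO (100× highest final concentration), diluted in 7H9GC; tested at 100, 50, 10 and 1 µg/mL in triplicate, three experiments. Frozen inoculum diluted in 7H9GC. Read visually and spectrophotometrically. […], mean given. Visual MIC = lowest concentration preventing blue-to-pink change.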

Pseudomonas aeruginosa = experiment: Antibacterial activity against Pseudomonas aeruginosa up to 100 ug/ml after 16 to 20 hrs by broth microdilution method; format: functional, organism-based
Streptococcus pneumoniae = experiment: Antibacterial activity against Streptococcus pneumoniae up to 100 ug/ml after 16 to 20 hrs by broth microdilution method; format: functional, organism-based
[2] = system: Mycobacterium tuberculosis; experiment: Antimycobacterial activity against Mycobacterium tuberculosis H37Ra at 10 ug/mL after 24 to 48 hrs by MABA; format: functional; in short: as §1
Salmonella typhimurium = experiment: Antibacterial activity against Salmonella Typhimurium up to 100 ug/ml after 16 to 20 hrs by broth microdilution method; format: functional, organism-based; details: Salmonella enterica subsp. enterica serovar Typhimurium
HepG2 = experiment: Toxicity against HepG2 cells; format: functional, cell-based; details: Homo sapiens
[3] = system: Mycobacterium tuberculosis; experiment: Antimycobacterial activity against Mycobacterium tuberculosis H37Ra at 100 ug/mL after 24 to 48 hrs by MABA; format: functional; in short: as §1
Proteus vulgaris = experiment: Antibacterial activity against Proteus vulgaris up to 100 ug/ml after 16 to 20 hrs by broth microdilution method; format: functional, organism-based
[4] = system: Mycobacterium tuberculosis; experiment: Antimycobacterial activity against Mycobacterium tuberculosis H37Ra at 50 ug/mL after 24 to 48 hrs by MABA; format: functional; in short: as §1
Mycobacterium avium [5] = experiment: Antimycobacterial activity against Mycobacterium avium ATCC 25291 at 50 ug/mL after 24 to 48 hrs by MABA; format: functional; in short: as §1
Mycobacterium avium [6] = experiment: Antimycobacterial activity against Mycobacterium avium ATCC 25291 at 10 ug/mL after 24 to 48 hrs by MABA; format: functional; in short: as §1
[7] = system: Staphylococcus epidermidis; experiment: Antibacterial activity against Staphylococcus epidermidis up to 100 ug/ml after 16 to 20 hrs by broth microdilution method; format: functional, organism-based
Enterococcus faecalis = experiment: Antibacterial activity against Enterococcus faecalis up to 100 ug/ml after 16 to 20 hrs by broth microdilution method; format: functional, organism-based
Bacillus subtilis = experiment: Antibacterial activity against Bacillus subtilis up to 100 ug/ml after 16 to 20 hrs by broth microdilution method; format: functional, organism-based
Escherichia coli = experiment: Antibacterial activity against Escherichia coli up to 100 ug/ml after 16 to 20 hrs by broth microdilution method; format: functional, organism-based
Mycobacterium avium [8] = experiment: Antimycobacterial activity against Mycobacterium avium ATCC 25291 at 2 ug/mL after 24 to 48 hrs by MABA; format: functional
Mycobacterium avium [9] = experiment: Antimycobacterial activity against Mycobacterium avium ATCC 25291 at 1 ug/mL after 24 to 48 hrs by MABA; format: functional; in short: as §1
[10] = system: Mycobacterium tuberculosis; experiment: microbe, parasite or virus in culture; details: H37Ra

Compound	Activity (Staphylococcus aureus)	inhibition at 100 µg/mL (Mycobacterium avium [1]) [%]	Activity (Pseudomonas aeruginosa)	Activity (Streptococcus pneumoniae)	inhibition at 10 µg/mL [2] [%]	Activity (Salmonella typhimurium)	Activity (HepG2)	inhibition at 100 µg/mL [3] [%]	Activity (Proteus vulgaris)	inhibition at 50 µg/mL [4] [%]	inhibition at 50 µg/mL (Mycobacterium avium [5]) [%]	inhibition at 10 µg/mL (Mycobacterium avium [6]) [%]	Activity [7]	Activity (Enterococcus faecalis)	Activity (Bacillus subtilis)	Activity (Escherichia coli)	inhibition at 2 µg/mL (Mycobacterium avium [8]) [%]	inhibition at 1 µg/mL (Mycobacterium avium [9]) [%]	inhibition at 1 µg/mL [10] [%]
C=C(N=[N+]=[N-])c1cn(COCCO)c(=O)[nH]c1=O	inactive	50	inactive	inactive	25	inactive	Not toxic	100	inactive	100	50	50	inactive	inactive	inactive	inactive			
[N-]=[N+]=NC(CCl)c1cn(COCCO)c(=O)[nH]c1=O (stereo unspecified)	inactive	100	inactive	inactive	50	inactive	Not toxic	100	inactive	100	100	50	inactive	inactive	inactive	inactive			
[N-]=[N+]=NC(CI)c1cn(COCCO)c(=O)[nH]c1=O (stereo unspecified)	inactive	50	inactive	inactive	50	inactive	Not toxic	100	inactive	100	50		inactive	inactive	inactive	inactive			
CC[C@H]1OC(=O)[C@H](C)[C@@H](O[C@H]2C[C@@](C)(OC)[C@@H](O)[C@H](C)O2)[C@H](C)[C@@H](O[C@@H]2O[C@H](C)C[C@H](N(C)C)[C@H]2O)[C@](C)(OC)C[C@@H](C)C(=O)[C@H](C)[C@@H](O)[C@]1(C)O [CLARITHROMYCIN]																	95		
CO[C@H]1/C=C/O[C@@]2(C)Oc3c(C)c(O)c4c(O)c(c(/C=N/N5CCN(C)CC5)c(O)c4c3C2=O)NC(=O)/C(C)=C\C=C\[C@H](C)[C@H](O)[C@@H](C)[C@@H](O)[C@@H](C)[C@H](OC(C)=O)[C@@H]1C [RIFAMPIN]																	90	100	100
CCCCCCCCC#Cc1cn(COC(CO)CO)c(=O)[nH]c1=O	inactive	100	inactive	inactive	50	inactive	Not toxic	100	inactive	100	25		inactive	inactive	inactive	inactive			
